From ChEMBL document CHEMBL1811802, “Synthesis and significant cytostatic activity of 7-hetaryl-7-deazaadenosines” (J Med Chem, 2011)
Values after ≈ are worked out from the molar mass of the structure shown.

How the values were obtained:
PC-3 [1] = experiment: Cytostatic activity against human PC3 cells after 5 days by SRB assay; format: functional; conditions: PC-3, 120 h
In short: (§1)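 Cells seeded per line density, overnight at 37 °C; day-zero plate TCA-fixed. 5-fold serial dilutions added, 5-day incubation; TCA fixation, 0.057% SRB in 1% acetic acid 30 min, dye dissolved in 10 mM Tris pH 10.5, A500. Growth relative to day-zero and untreated; GIC50 from sigmoidal dose–response fit; mean of two independent experiments.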

HeLa = experiment: Cytotoxicity against human HeLa cells after 3 days by MTT assay; format: functional, cell-based; conditions: 72 h
SK-OV-3 = experiment: Cytotoxicity against human SKOV3 cells after 3 days by MTT assay; format: functional, cell-based; conditions: SK-OV-3, 72 h
BT-549 [2] = experiment: Cytotoxicity against human BT549 cells after 3 days by MTT assay; format: functional, cell-based; conditions: BT-549, 72 h
[3] = Cytostatic activity against human Hs578 cells after 5 days by SRB assay; format: functional; conditions: Hs578, 120 h; in short: as §1
HPAC = experiment: Cytotoxicity against human HPAC cells after 3 days by MTT assay; format: functional, cell-based; conditions: 72 h
LNCaP = experiment: Cytotoxicity against human LNCAP cells after 3 days by MTT assay; format: functional, cell-based; conditions: 72 h
SK-MEL-2 = experiment: Cytotoxicity against human SK-MEL-2 cells after 3 days by MTT assay; format: functional, cell-based; conditions: SK-MEL-2, 72 h
EL4 = experiment: Cytotoxicity against mouse EL4 cells after 3 days by MTT assay; format: functional, cell-based; conditions: EL4, 72 h
NCI-H23 = experiment: Cytostatic activity against human NCI-H23 cells after 5 days by SRB assay; format: functional; conditions: NCI-H23, 120 h; in short: as §1
SK-N-AS = experiment: Cytotoxicity against human SK-N-AS cells after 3 days by MTT assay; format: functional, cell-based; conditions: 72 h
K562 [4] = experiment: Cytotoxicity against human paclitaxel resistant K562 cells after 3 days by MTT assay; format: functional, cell-based; conditions: K562, 72 h
[5] = Cytotoxicity against human MES-SA cells after 3 days by MTT assay; format: functional, cell-based; conditions: 72 h
HCT-116 [6] = experiment: Cytotoxicity against human HCT116 cells after 3 days by MTT assay; format: functional, cell-based; conditions: HCT-116, 72 h
[7] = Cytotoxicity against human NCI-H146 cells after 3 days by MTT assay; format: functional, cell-based; conditions: NCI-H146, 72 h
BT-549 [8] = experiment: Cytostatic activity against human BT549 cells after 5 days by SRB assay; format: functional; conditions: BT-549, 120 h; in short: as §1
HT-29 = experiment: Cytotoxicity against human HT-29 cells after 3 days by MTT assay; format: functional, cell-based; conditions: HT-29, 72 h
MAT-Ly-Lu = experiment: Cytotoxicity against rat MAT-LyLu cells after 3 days by MTT assay; format: functional, cell-based; conditions: 72 h
A549 = experiment: Cytostatic activity against human A549 cells after 5 days by SRB assay; format: functional; conditions: A549, 120 h; in short: as §1
[9] = Cytotoxicity against human CEM-DNR-bulk cells after 3 days by MTT assay; format: functional, cell-based; conditions: 72 h
K562 [10] = experiment: Cytotoxicity against human K562 cells after 3 days by MTT assay; format: functional, cell-based; conditions: K562, 72 h
PC-3 [11] = experiment: Cytotoxicity against human PC3 cells after 3 days by MTT assay; format: functional, cell-based; conditions: PC-3, 72 h
[12] = Cytotoxicity against mouse P388D1 cells after 3 days by MTT assay; format: functional, cell-based; conditions: P388D1, 72 h
HCT-116 [13] = experiment: Cytostatic activity against human HCT116 cells after 5 days by SRB assay; format: functional; conditions: HCT-116, 120 h; in short: as §1
CCRF-CEM = experiment: Cytotoxicity against human CCRF-CEM cells after 3 days by XTT assay; format: functional, cell-based; conditions: 72 h
In short: (§2)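 Suspension-grown cell lines, 3-day compound incubation; viability read by XTT metabolic assay; IC50 averaged from four independent experiments.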

[14] = Cytotoxicity against human U87MG cells after 3 days by MTT assay; format: functional, cell-based, U-87MG ATCC; conditions: U-87 MG, 72 h
L1210 = experiment: Cytotoxicity against mouse L1210 cells after 3 days by MTT assay; format: functional, cell-based; conditions: L1210, 72 h
BV-173 = experiment: Cytotoxicity against human BV173 cells after 3 days by MTT assay; format: functional, cell-based; conditions: BV-173, 72 h
BJ = experiment: Cytotoxicity against human BJ cells after 3 days by MTT assay; format: cell-based; conditions: 72 h
CT26 = experiment: Cytotoxicity against mouse CT26 cells after 3 days by MTT assay; format: functional, cell-based; conditions: CT26, 72 h
[15] = Cytotoxicity against human HeLaS3 cells after 3 days by XTT assay; format: functional, cell-based; conditions: HeLa S3, 72 h; in short: as §2
C6 = experiment: Cytotoxicity against rat C6 cells after 3 days by MTT assay; format: functional, cell-based; conditions: C6, 72 h
MCF7 = experiment: Cytotoxicity against human MCF7 cells after 3 days by MTT assay; format: functional, cell-based; conditions: MCF7, 72 h
HL-60 = experiment: Cytotoxicity against human HL60 cells after 3 days by XTT assay; format: functional, cell-based; conditions: HL-60, 72 h; in short: as §2
MDA-MB-231 = experiment: Cytotoxicity against human MDA-MB-231 cells after 3 days by MTT assay; format: functional, cell-based; conditions: MDA-MB-231, 72 h
Adenosine kinase = Adenosine kinase (Homo sapiens, UniProt P55263); experiment: Inhibition of human ADK using [3H]-adenosine by scintillation counting
Adenosine kinase, sequence (P55263 whole entry): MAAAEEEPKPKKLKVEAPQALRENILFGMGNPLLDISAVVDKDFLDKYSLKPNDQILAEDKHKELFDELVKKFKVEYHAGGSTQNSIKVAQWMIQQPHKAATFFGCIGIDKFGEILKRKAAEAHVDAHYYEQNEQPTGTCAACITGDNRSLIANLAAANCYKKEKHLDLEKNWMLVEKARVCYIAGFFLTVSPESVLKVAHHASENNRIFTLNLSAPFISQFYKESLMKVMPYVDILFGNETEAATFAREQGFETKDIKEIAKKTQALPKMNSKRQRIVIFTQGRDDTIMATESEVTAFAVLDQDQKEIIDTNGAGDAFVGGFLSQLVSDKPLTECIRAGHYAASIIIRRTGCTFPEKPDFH

MT4 = experiment: Cytostatic activity against human MT4 cells after 5 days by SRB assay; format: functional; conditions: MT4, 120 h
[16] = Inhibition of RNA polymerase 2 in human HeLaScribe nuclear extracts after 1 hr
In short: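 HeLaScribe nuclear extract transcription with CMV(+) template DNA, 3 mM MgCl2, 400 μM CTP/GTP/UTP, 25 μM [33P]ATP. Inhibitor preincubated 5 min at 30 °C, then 1 h at 30 °C. Products run on 6% urea–polyacrylamide gel; full-length transcript quantified; IC50 is 50% product decrease.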

Row | SMILES | IC50 (HeLa) | IC50 (SK-OV-3) | IC50 (BT-549 [2]) | IC50 (HPAC) | IC50 (LNCaP) | IC50 (SK-MEL-2) | IC50 (EL4) | IC50 (SK-N-AS) | IC50 (K562 [4]) | IC50 [5] | IC50 (HCT-116 [6]) | IC50 [7] | IC50 (HT-29) | IC50 [9] | IC50 (K562 [10]) | IC50 (PC-3 [11]) | IC50 [12] | IC50 [14] | IC50 (L1210) | IC50 (BV-173) | other results
1 | Nc1ncnc2c1c(-c1cn[nH]c1)cn2[C@@H]1O[C@H](CO)[C@@H](O)[C@H]1O | 0.185 µM | > 10 µM | 0.108 µM | 0.141 µM | 9.55 µM | > 10 µM | > 10 µM | > 10 µM | 0.092 µM | 7.74 µM | > 10 µM | > 10 µM | 0.136 µM | 0.104 µM | 9.83 µM | > 10 µM | 0.093 µM | > 10 µM | 0.258 µM | 9.78 µM | GI50 (PC-3 [1]): 0.014 µM; GI50 [3]: 0.012 µM; GI50 (NCI-H23): 0.144 µM; GI50 (BT-549 [8]): 0.05 µM; IC50 (MAT-Ly-Lu): > 10 µM; GI50 (A549): 0.192 µM; GI50 (HCT-116 [13]): 0.97 µM; IC50 (CCRF-CEM): 0.56 µM; IC50 (BJ): > 10 µM; IC50 (CT26): 0.396 µM; IC50 [15]: 0.22 µM; IC50 (C6): 0.538 µM; IC50 (MCF7): > 10 µM; IC50 (HL-60): > 25 µM; IC50 (MDA-MB-231): > 10 µM; IC50 (Adenosine kinase): 0.05 µM; GI50 (MT4): 0.11 µM
2 | Nc1nc(Cl)nc2c1ncn2[C@H]1C[C@H](O)[C@@H](CO)O1 [CLADRIBINE] | > 10 µM | > 10 µM | 0.123 µM | 9.32 µM | > 10 µM | > 10 µM | 0.848 µM | > 10 µM | 0.17 µM | 0.165 µM | 9.43 µM | > 10 µM | 9.44 µM | 0.352 µM | 7.69 µM | 8.28 µM | 0.285 µM | > 10 µM | 0.393 µM | 0.0008 µM | IC50 (BJ): > 10 µM; IC50 (CT26): 0.131 µM; IC50 (C6): 9.07 µM; IC50 (MCF7): 2.35 µM; IC50 (MDA-MB-231): > 10 µM
3 | CC[C@H](C)[C@@H]1NC(=O)CNC(=O)[C@@H]2Cc3c([nH]c4cc(O)ccc34)[S+]([O-])C[C@@H](NC(=O)CNC1=O)C(=O)N[C@@H](CC(N)=O)C(=O)N1C[C@H](O)C[C@H]1C(=O)N[C@@H]([C@@H](C)[C@@H](O)CO)C(=O)N2 (stereo partly drawn) [alpha-Amanitin] |  |  |  |  |  |  |  |  |  |  |  |  |  |  |  |  |  |  |  |  | IC50 [16]: 2.2 ng/mL (≈ 2.39 nM)
